Among the data in ChEMBL document CHEMBL2424556, “Hybrid benzofuran-bisindole derivatives: new prototypes with promising anti-hyperlipidemic activities” (2013) are Activity and inhibition values, retold here.

The source made the active and inactive calls. The rule behind the calls is not given here.

Experiment [1] concerns Rattus norvegicus. The experiment can be described thus: Antihyperlipidemic activity in Charles-Foster rat assessed as reversal of triton-induced increase in plasma phospholipid level at 100 mg/kg, po after 18 hrs relative to triton-treated control. Type of experiment: functional. A digest of the protocol:
(§1)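 Male adult Charles Foster rats (200-225 g), 6 per group; triton WR-1339 400 mg/kg i.p. plus oral test agent in 0.2% gum acacia suspension, given together, diet withdrawn. After 18 h, retro-orbital EDTA blood was centrifuged 2500 g, 4 °C, 10 min; plasma was diluted 1:3 in saline and TC, PL and TG were assayed enzymatically (mg/dl). Mean ± SD; Student's t-test.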

In experiment [2] the test system is Rattus norvegicus. The experiment can be described thus: Antihyperlipidemic activity in Charles-Foster rat assessed as reversal of triton-induced increase in plasma triglyceride level at 100 mg/kg, po after 18 hrs relative to control. It is filed as functional. A digest of the protocol:
as §1

For experiment [3], the system named is Rattus norvegicus. The experiment can be described thus: Antihyperlipidemic activity in Charles-Foster rat assessed as post heparin lipolytic activity at 100 mg/kg, po after 18 hrs by spectrophotometric analysis relative to triton-treated control. It is filed as functional. Summed up: (§2)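 Male adult Charles Foster rats (200-225 g), 6 per group. Triton WR-1339 400 mg/kg i.p.; test agent 100 mg/kg p.o. as gum acacia (0.2% w/v) suspension in water, given simultaneously, diet withdrawn; vehicle to control and triton groups. At 18 h under thiopentone (50 mg/kg), retro-orbital blood collected into EDTA and plasma separated. Post-heparin lipolytic activity read spectrophotometrically as nmol free fatty acid/h/ml plasma; mean ± SD; Student's t-test.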

The subject of experiment [4] is Rattus norvegicus. The experiment can be described thus: Antihyperlipidemic activity in Charles-Foster rat assessed as reversal of triton-induced increase in plasma phospholipid level at 100 mg/kg, po after 18 hrs relative to control. Type of experiment: functional. A digest of the protocol: as §1
Experiment [5] has as its system Rattus norvegicus. The experiment can be described thus: Antihyperlipidemic activity in Charles-Foster rat assessed as reversal of triton-induced increase in plasma triglyceride level at 100 mg/kg, po after 18 hrs relative to triton-treated control. Type of experiment: functional. Summed up: as §1
Experiment [6] concerns Rattus norvegicus. The experiment can be described thus: Antihyperlipidemic activity in Charles-Foster rat assessed as post heparin lipolytic activity at 100 mg/kg, po after 18 hrs by spectrophotometric analysis relative to control. It is filed as functional. A digest of the protocol:
as §2

In experiment [7] the test system is Rattus norvegicus. The experiment can be described thus: Antihyperlipidemic activity in Charles-Foster rat assessed as reversal of triton-induced increase in plasma total cholesterol level at 100 mg/kg, po after 18 hrs relative to control. Type of experiment: functional. A digest of the protocol:
as §1

Experiment [8] has as its system Rattus norvegicus. The experiment can be described thus: Antihyperlipidemic activity in Charles-Foster rat assessed as reversal of triton-induced increase in plasma total cholesterol level at 100 mg/kg, po after 18 hrs relative to triton-treated control. It is filed as functional. A digest of the protocol:
as §1

Experiment [9] relates to Rattus norvegicus. The experiment can be described thus: Antihyperlipidemic activity in triton-induced Charles-Foster rat assessed as increase in plasma lecithin cholesterol acyltransferase activity at 100 mg/kg, po after 18 hrs by colorimetric assay. Type of experiment: functional, organism-based. Also noted: dose 100 mg/kg.
A short description of experiment [10]: Antioxidant activity assessed as inhibition of hydroxyl radical generation at 200 ug/mL after 90 mins by spectrophotometric analysis relative to control. It is filed as functional. Summed up: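 Hydroxyl radicals were generated non-enzymically from deoxyribose (2.8 mM), FeSO4 (2 mM), sodium ascorbate (2.0 mM) and H2O2 (2.8 mM) in KH2PO4 buffer pH 7.4, 2.5 mL final, with or without agent at 200 µg/ml, for 90 min at 37 °C. MDA was read spectrophotometrically by the thiobarbituric acid method against reference samples and reagent blanks.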

Experiment [11] can be described thus: Antioxidant activity assessed as inhibition of microsomal lipid peroxidation at 200 ug/mL by spectrophotometric analysis relative to control. Type of experiment: functional.

Consider `CCCc1cc(C(c2c[nH]c3ccc(O)cc23)c2c[nH]c3ccc(O)cc23)cc2cc(C(=O)c3ccc(OC)cc3)oc12`, for which the Activity was -22% in [1]; 172.88 mg/dL in [2]; 15% in [3]; 161.36 mg/dL in experiment [4]; -20% in [5]; 15.19 nmol/h/mL in experiment [6]. Also, the Activity in experiment [7] was 143.68 mg/dL; in [8], -22%.

For the compound `Cc1ccc(C(=O)c2cc3cc(C(c4c[nH]c5ccccc45)c4c[nH]c5ccccc45)cc(C)c3o2)cc1`, the Activity is -8% in experiment [1]; 196.66 mg/dL in experiment [2]; 8% in experiment [3]; 190.32 mg/dL in [4]; -9% in experiment [5]; 14.26 nmol/h/mL in experiment [6]. The results for the Activity in [7] and in [8] were 169.47 mg/dL and -8%, respectively.

For the compound `Cc1cc(C(c2c[nH]c3ccccc23)c2c[nH]c3ccccc23)cc2cc(C(=O)c3ccc(C#N)cc3)oc12`, the Activity in experiment [1] is -8%; in experiment [2] it was 200.98 mg/dL; in experiment [3] it was 5%; in [4], 190.11 mg/dL; in [5], -7%; in experiment [6], 13.87 nmol/h/mL. Further, the Activity was 171.25 mg/dL in experiment [7] and -7% in experiment [8].

Take `COc1ccc(C(=O)c2cc3cc(C(c4c[nH]c5ccccc45)c4c[nH]c5ccccc45)cc(C(C)C)c3o2)cc1`: the Activity in experiment [1] was -15%; in experiment [2], 181.53 mg/dL; in experiment [3] it was 12%; in [4], 175.84 mg/dL; in [5], -16%; in experiment [6] it was 14.79 nmol/h/mL. Also, the Activity in experiment [7] was 152.89 mg/dL; in experiment [8], -17%.

Take `CCc1cc(C(c2c[nH]c3ccc([N+](=O)[O-])cc23)c2c[nH]c3ccc([N+](=O)[O-])cc23)cc2cc(C(=O)c3ccc(OC)cc3)oc12`: the Activity in [1] is -6%; in experiment [2] it was 207.46 mg/dL; in [3] it was 2%; in experiment [4], 194.46 mg/dL; in experiment [5], -4%; in [6] it was 13.47 nmol/h/mL. The Activity is 176.84 mg/dL in [7] and -4% in experiment [8].

`CC(C)c1cc(C(c2c[nH]c3ccccc23)c2c[nH]c3ccccc23)cc2cc(C(=O)c3ccc(C#N)cc3)oc12`: the Activity in [1] is -10%; in experiment [2] it was 193.81 mg/dL; in experiment [3] it was 4%; in experiment [4] it was 186.19 mg/dL; in [5], -10%; in [6] it was 13.75 nmol/h/mL. The Activity in [7] was 167.63 mg/dL; in [8] it was -9%.

For `Cc1ccc(C)c(OCCCC(C)(C)C(=O)O)c1` [GEMFIBROZIL], the Activity in experiment [1] was -35%; in experiment [2] it was 142.63 mg/dL; in experiment [3] it was 20%; in [4] it was 134.47 mg/dL; in experiment [5] it was -34%; in experiment [6], 15.85 nmol/h/mL. Moreover, the results for the Activity in [7] and in experiment [8] were 121.57 mg/dL and -34%, respectively. Moreover, in experiment [9], the result was Active.

Regarding `OC[C@@H](O)[C@@H](O)[C@H](O)[C@H](O)CO`, the inhibition – broadly, the change of the read-out against control, counted positive when it falls – in experiment [10] amounted to 49%; in [11], 52%.

Consider `COc1ccc(C(=O)c2cc3cc(C(c4c[nH]c5ccccc45)c4c[nH]c5ccccc45)cc(C(C)(C)C)c3o2)cc1`, for which the Activity was -8% in experiment [1]; 198.82 mg/dL in experiment [2]; 4% in [3]; 190.32 mg/dL in experiment [4]; -8% in [5]; 13.73 nmol/h/mL in experiment [6]. Also, the Activity in experiment [7] was 171.31 mg/dL; in experiment [8], -7%.

`COc1ccc(C(=O)c2cc3cc(C(c4c[nH]c5ccc(OC)cc45)c4c[nH]c5ccc(OC)cc45)cc(Cl)c3o2)cc1`: the Activity in [1] is -20%; in experiment [2] it was 168.56 mg/dL; in experiment [3] it was 15%; in experiment [4], 165.5 mg/dL; in [5], -22%; in [6] it was 15.19 nmol/h/mL. The values for the Activity in experiment [7] and in [8] were 145.52 mg/dL and -21%, respectively.

Turning to `CCc1cc(C(c2c[nH]c3ccccc23)c2c[nH]c3ccccc23)cc2cc(C(=O)c3ccc(Cl)cc3)oc12`, the Activity in [1] was -21%; in experiment [2] it was 170.72 mg/dL; in [3], 14%; in experiment [4] it was 163.43 mg/dL; in experiment [5] it was -21%; in experiment [6], 15.05 nmol/h/mL. Besides, the results for the Activity in [7] and in experiment [8] were 147.36 mg/dL and -20%, respectively.

In the case of `COc1ccc(C(=O)c2cc3cc(C(c4c[nH]c5ccc([N+](=O)[O-])cc45)c4c[nH]c5ccc([N+](=O)[O-])cc45)cc(C(C)C)c3o2)cc1`, the Activity is -10% in experiment [1]; 193.81 mg/dL in [2]; 4% in experiment [3]; 186.19 mg/dL in experiment [4]; -10% in [5]; 13.75 nmol/h/mL in experiment [6]. Further, the Activity in [7] is 167.63 mg/dL; in [8], -9%.

With `Cc1cc(C(c2c[nH]c3ccccc23)c2c[nH]c3ccccc23)cc2cc(C(=O)c3ccc(Cl)cc3)oc12`, the Activity in [1] is -10%; in [2], 192.33 mg/dL; in [3], 9%; in experiment [4] it was 186.19 mg/dL; in experiment [5] it was -11%; in experiment [6], 14.39 nmol/h/mL. The results for the Activity in [7] and in experiment [8] were 163.94 mg/dL and -11%, respectively.

`CC(C)(C)c1cc(C(c2c[nH]c3ccccc23)c2c[nH]c3ccccc23)cc2cc(C(=O)c3ccc(Cl)cc3)oc12`: the Activity in experiment [1] was -9%; in experiment [2] it was 194.49 mg/dL; in [3], 9%; in experiment [4], 187.91 mg/dL; in [5] it was -10%; in experiment [6], 14.37 nmol/h/mL. Besides, the figures for the Activity in experiment [7] and in experiment [8] were 165.78 mg/dL and -10%, respectively.

On to `COc1ccc(C(=O)c2cc3cc(C(c4c[nH]c5ccccc45)c4c[nH]c5ccccc45)cc(C)c3o2)cc1`, for which the Activity is -11% in experiment [1]; 194.49 mg/dL in experiment [2]; 4% in experiment [3]; 184.12 mg/dL in experiment [4]; -10% in [5]; 13.71 nmol/h/mL in [6]. For the same compound, the Activity in [7] was 162.1 mg/dL; in experiment [8] it was -12%.

Turning to `Cc1c(C)c2c(c(C)c1O)CC[C@@](C)(CCC[C@H](C)CCC[C@H](C)CCCC(C)C)O2`, the inhibition in [10] stood at 49%; in experiment [11], 52%.

For `CC(C)c1cc(C(c2c[nH]c3ccccc23)c2c[nH]c3ccccc23)cc2cc(C(=O)c3ccc(Cl)cc3)oc12`, the Activity in [1] is -10%; in experiment [2], 194.4 mg/dL; in experiment [3] it was 4%; in [4] it was 186.19 mg/dL; in experiment [5] it was -10%; in experiment [6], 13.77 nmol/h/mL. Further, the Activity in experiment [7] was 162.1 mg/dL; in [8], -12%.

Take `CCc1cc(C(c2c[nH]c3ccccc23)c2c[nH]c3ccccc23)cc2cc(C(=O)c3ccc(OC)cc3)oc12`: the Activity was -8% in experiment [1]; 196.66 mg/dL in experiment [2]; 8% in experiment [3]; 190.32 mg/dL in [4]; -9% in experiment [5]; 14.26 nmol/h/mL in [6]. Further, the Activity in experiment [7] is 169.47 mg/dL; in [8], -8%.
